{"source": "ChEMBL document CHEMBL4354849", "about": "“[1,2,5]Oxadiazolo[3,4-b]pyrazine-5,6-diamine Derivatives as Mitochondrial Uncouplers for the Potential Treatment of Nonalcoholic Steatohepatitis” (J Med Chem, 2020)", "key": {"Mus musculus [1]": {"test_system": "Mus musculus", "assay": "Improvement in liver fibrosis in Stelic C57BL/6 mouse model of streptozotocin-induced NASH assessed as effect on liver Cd146 mRNA expression at 25 mg/kg/day, po for 21 days"}, "Mus musculus [2]": {"test_system": "Mus musculus", "assay": "Induction of energetic stress in Stelic C57BL/6 mouse model of streptozotocin-induced NASH assessed as effect on AMPK activity at 25 mg/kg/day, po administered in high-fat diet for 21 days by Western blot analysis", "assay_type": "organism-based", "conditions": "in vivo, 504 h"}, "Mus musculus [3]": {"test_system": "Mus musculus", "assay": "Improvement in liver fibrosis in Stelic C57BL/6 mouse model of streptozotocin-induced NASH assessed as effect on liver Timp1 mRNA expression at 25 mg/kg/day, po administered in high-fat diet for 21 days", "assay_type": "functional, organism-based"}, "Mus musculus [4]": {"test_system": "Mus musculus", "assay": "Improvement in liver fibrosis in Stelic C57BL/6 mouse model of streptozotocin-induced NASH assessed as effect on liver alphaSMA mRNA expression at 25 mg/kg/day, po administered in high-fat diet for 21 days", "assay_type": "functional, organism-based"}, "[5]": {"assay": "Drug level in C57BL/6J mouse kidney at 50 mg/kg, po measured after 1 hr by LC-MS analysis", "assay_type": "ADME, organism-based", "conditions": "read-out: Drug uptake", "how_it_was_run": "(§1)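 Male C57BL/6 mice, 12 weeks old, chow-fed, given a single 50 mg/kg oral gavage bolus in 90% methylcellulose/2% Tween80/8% DMSO. Killed by cervical dislocation at 1 h. Tissues were rinsed, snap-frozen, powdered and homogenized, then extracted into 90% acetonitrile/10% methanol. Quantified by LC-MS/MS against standards spiked into vehicle-treated tissue, normalized to tissue weight. n=3.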"}, "Mus musculus [6]": {"test_system": "Mus musculus", "assay": "Improvement in liver fibrosis in Stelic C57BL/6 mouse model of streptozotocin-induced NASH assessed as improvement in pathologist derived steatosis score at 25 mg/kg/day, po administered in high-fat diet for 21 days", "assay_type": "functional, organism-based", "how_it_was_run": "(§2)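 STAM NASH model: male C57BL/6 mice got 200 µg streptozotocin subcutaneously at day 2 of life, then high-fat diet from 4 weeks. At 6 weeks they were randomized, 8 per group. Drug was mixed into the high-fat diet at 25 mg/kg/d for 21 days. Killed at 9 weeks by cardiac puncture under isoflurane. Food intake was measured per cage of 4 every 3–4 days.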"}, "Mus musculus [7]": {"test_system": "Mus musculus", "assay": "Improvement in liver fibrosis in Stelic C57BL/6 mouse model of streptozotocin-induced NASH assessed as improvement in inflammation score at 25 mg/kg/day, po administered in high-fat diet for 21 days", "assay_type": "functional, organism-based", "how_it_was_run": "as §2"}, "Mus musculus [8]": {"test_system": "Mus musculus", "assay": "Improvement in liver fibrosis in Stelic C57BL/6 mouse model of streptozotocin-induced NASH assessed as reduction in plasma triglyceride at 25 mg/kg/day, po administered in high-fat diet for 21 days", "assay_type": "functional, organism-based", "how_it_was_run": "as §2"}, "Mus musculus [9]": {"test_system": "Mus musculus", "assay": "Improvement in liver fibrosis in Stelic C57BL/6 mouse model of streptozotocin-induced NASH assessed as effect on liver Gfap mRNA expression at 25 mg/kg/day, po administered in high-fat diet for 21 days", "assay_type": "functional, organism-based"}, "Mus musculus [10]": {"test_system": "Mus musculus", "assay": "Improvement in liver fibrosis in Stelic C57BL/6 mouse model of streptozotocin-induced NASH assessed as effect on liver Cd146 mRNA expression at 25 mg/kg/day, po administered in high-fat diet for 21 days", "assay_type": "functional, organism-based"}, "[11]": {"assay": "Induction of mitochondrial uncoupling in rat L6 cells assessed as oxygen consumption rate measured over 90 mins by oxygen consumption rate by seahorse assay", "assay_type": "mitochondria, Mitochondria"}, "Mus musculus [12]": {"test_system": "Mus musculus", "assay": "Improvement in liver fibrosis in Stelic C57BL/6 mouse model of streptozotocin-induced NASH assessed as liver fibrosis score at 25 mg/kg/day, po administered in high-fat diet for 21 days by Picrosirius ed staining based assay (reference value: 0.91 +/- 0.25)", "assay_type": "functional", "how_it_was_run": "as §2"}, "[13]": {"assay": "Drug level in C57BL/6J mouse liver at 50 mg/kg, po measured after 1 hr by LC-MS analysis", "assay_type": "ADME, organism-based", "conditions": "read-out: Drug uptake", "how_it_was_run": "as §1"}, "Mus musculus [14]": {"test_system": "Mus musculus", "assay": "Improvement in liver fibrosis in Stelic C57BL/6 mouse model of streptozotocin-induced NASH assessed as decrease in liver triglyceride content at 25 mg/kg/day, po administered in high-fat diet for 21 days", "assay_type": "functional, organism-based", "how_it_was_run": "as §2"}, "Mus musculus [15]": {"test_system": "Mus musculus", "assay": "Effect on ballooning in Stelic C57BL/6 mouse model of streptozotocin-induced NASH at 25 mg/kg/day, po administered in high-fat diet for 21 days", "assay_type": "ADME, organism-based", "conditions": "in vivo, 504 h", "how_it_was_run": "as §2"}, "Mus musculus [16]": {"test_system": "Mus musculus", "assay": "Improvement in liver fibrosis in Stelic C57BL/6 mouse model of streptozotocin-induced NASH assessed as effect on liver Tgfb1 mRNA expression at 25 mg/kg/day, po administered in high-fat diet for 21 days", "assay_type": "functional, organism-based"}, "Mus musculus [17]": {"test_system": "Mus musculus", "assay": "Induction of hyperglycemia in Stelic C57BL/6 mouse model of streptozotocin-induced NASH at 25 mg/kg/day, po administered in high-fat diet for 21 days", "assay_type": "organism-based", "conditions": "in vivo, 504 h", "how_it_was_run": "as §2"}, "Mus musculus [18]": {"test_system": "Mus musculus", "assay": "Improvement in liver fibrosis in Stelic C57BL/6 mouse model of streptozotocin-induced NASH assessed as effect on plasma AST level at 25 mg/kg/day, po administered in high-fat diet for 21 days", "assay_type": "functional, organism-based", "how_it_was_run": "as §2"}, "[19]": {"assay": "Drug level in C57BL/6J mouse brain at 50 mg/kg, po measured after 1 hr by LC-MS analysis", "assay_type": "ADME, organism-based", "conditions": "read-out: Drug uptake", "how_it_was_run": "as §1"}, "Mus musculus [20]": {"test_system": "Mus musculus", "assay": "Improvement in liver fibrosis in Stelic C57BL/6 mouse model of streptozotocin-induced NASH assessed as effect on liver MMP2 mRNA expression at 25 mg/kg/day, po administered in high-fat diet for 21 days", "assay_type": "functional, organism-based"}, "[21]": {"assay": "Drug level in C57BL/6J mouse heart at 50 mg/kg, po measured after 1 hr by LC-MS analysis", "assay_type": "ADME, organism-based", "conditions": "read-out: Drug uptake", "how_it_was_run": "as §1"}, "[22]": {"assay": "Drug level in C57BL/6J mouse quadricep muscle at 50 mg/kg, po measured after 1 hr by LC-MS analysis", "assay_type": "ADME, organism-based, Quadriceps femoris", "conditions": "read-out: Drug uptake", "how_it_was_run": "as §1"}, "Mus musculus [23]": {"test_system": "Mus musculus", "assay": "Improvement in liver fibrosis in Stelic C57BL/6 mouse model of streptozotocin-induced NASH assessed as NAS score at 25 mg/kg/day, po administered in high-fat diet for 21 days (reference value: 4.6 +/- 0.7)", "assay_type": "functional", "how_it_was_run": "as §2"}, "Mus musculus [24]": {"test_system": "Mus musculus", "assay": "Improvement in liver fibrosis in Stelic C57BL/6 mouse model of streptozotocin-induced NASH assessed as effect on liver Col1a1 mRNA expression at 25 mg/kg/day, po administered in high-fat diet for 21 days", "assay_type": "functional, organism-based"}, "Mus musculus [25]": {"test_system": "Mus musculus", "assay": "Improvement in liver fibrosis in Stelic C57BL/6 mouse model of streptozotocin-induced NASH assessed as increase in plasma cholesterol at 25 mg/kg/day, po administered in high-fat diet for 21 days", "assay_type": "functional, organism-based", "how_it_was_run": "as §2"}, "Mus musculus [26]": {"test_system": "Mus musculus", "assay": "Effect on food intake in Stelic C57BL/6 mouse model of streptozotocin-induced NASH assessed as reduction in food intake at 25 mg/kg/day, po administered in high-fat diet for 21 days", "assay_type": "ADME, organism-based", "conditions": "in vivo, 504 h", "how_it_was_run": "as §2"}, "Mus musculus [27]": {"test_system": "Mus musculus", "assay": "Effect on core body temperature in C57BL/6J mouse at 25 to 100 mg/kg, po measured 1 to 24 hrs post dose by rectal probe thermometer based assay", "assay_type": "ADME, organism-based", "conditions": "in vivo", "how_it_was_run": "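Male C57BL/6 mice, 11 weeks old, given single oral gavage doses of 25, 50 or 100 mg/kg, or vehicle (90% methylcellulose/2% Tween80/8% DMSO). Core temperature was read by rectal probe thermometer at 1, 2, 4 and 24 h after dosing. n=5–6 per group.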"}, "[28]": {"assay": "Drug level in C57BL/6J mouse white adipose tissue at 50 mg/kg, po measured after 1 hr by LC-MS analysis", "assay_type": "ADME, organism-based", "conditions": "read-out: Drug uptake", "how_it_was_run": "as §1"}, "Mus musculus [29]": {"test_system": "Mus musculus", "assay": "Induction of energetic stress in Stelic C57BL/6 mouse model of streptozotocin-induced NASH assessed as effect on AMPK-dependent ACC activity at 25 mg/kg/day, po administered in high-fat diet for 21 days by Western blot analysis", "assay_type": "organism-based", "conditions": "in vivo, 504 h"}, "Mus musculus [30]": {"test_system": "Mus musculus", "assay": "Improvement in liver fibrosis in Stelic C57BL/6 mouse model of streptozotocin-induced NASH assessed as effect on serum ALT level at 25 mg/kg/day, po administered in high-fat diet for 21 days", "assay_type": "functional, organism-based", "how_it_was_run": "as §2"}, "Mus musculus [31]": {"test_system": "Mus musculus", "assay": "Improvement in liver fibrosis in Stelic C57BL/6 mouse model of streptozotocin-induced NASH assessed as effect on liver Gfap mRNA expression at 25 mg/kg/day, po for 21 days"}}, "note": "pEC50: −log10 of the molar value. Calls of active or inactive are those of the source. The rule behind the calls is not given here.", "data": [{"smiles": "Fc1cccc(Nc2nc3nonc3nc2Nc2ccccc2F)c1", "values": [{"measurement": "Activity", "setting": "Mus musculus [1]", "result": "inactive"}, {"measurement": "Activity", "setting": "Mus musculus [2]", "result": "Non-Toxic"}, {"measurement": "Activity", "setting": "Mus musculus [3]", "result": "inactive"}, {"measurement": "Activity", "setting": "Mus musculus [4]", "result": "inactive"}, {"measurement": "concentration at 1 h", "setting": "[5]", "result": 4.83, "unit": "µM"}, {"measurement": "Activity", "setting": "Mus musculus [6]", "result": "inactive"}, {"measurement": "Activity", "setting": "Mus musculus [7]", "result": "Active"}, {"measurement": "Activity", "setting": "Mus musculus [8]", "result": "inactive"}, {"measurement": "Activity", "setting": "Mus musculus [9]", "result": "inactive"}, {"measurement": "Activity", "setting": "Mus musculus [10]", "result": "inactive"}, {"measurement": "pEC50", "setting": "[11]", "result": 6.72}, {"measurement": "Activity", "setting": "Mus musculus [12]", "result": 0.49}, {"measurement": "concentration at 1 h", "setting": "[13]", "result": 13.4, "unit": "µM"}, {"measurement": "Activity", "setting": "Mus musculus [14]", "result": "Active"}, {"measurement": "Activity", "setting": "Mus musculus [15]", "result": "Non-Toxic"}, {"measurement": "Activity", "setting": "Mus musculus [16]", "result": "inactive"}, {"measurement": "Activity", "setting": "Mus musculus [17]", "result": "Non-Toxic"}, {"measurement": "Activity", "setting": "Mus musculus [18]", "result": "inactive"}, {"measurement": "concentration at 1 h", "setting": "[19]", "result": 850, "unit": "nM"}, {"measurement": "Activity", "setting": "Mus musculus [20]", "result": "inactive"}, {"measurement": "concentration at 1 h", "setting": "[21]", "result": 2090, "unit": "nM"}, {"measurement": "concentration at 1 h", "setting": "[22]", "result": 260, "unit": "nM"}, {"measurement": "Activity", "setting": "Mus musculus [23]", "result": 3.9}, {"measurement": "Activity", "setting": "Mus musculus [24]", "result": "inactive"}, {"measurement": "Activity", "setting": "Mus musculus [25]", "result": "inactive"}, {"measurement": "Activity", "setting": "Mus musculus [26]", "result": "Non-Toxic"}, {"measurement": "Activity", "setting": "Mus musculus [27]", "result": "Non-Toxic"}, {"measurement": "concentration at 1 h", "setting": "[28]", "result": 2850, "unit": "nM"}, {"measurement": "Activity", "setting": "Mus musculus [29]", "result": "Non-Toxic"}, {"measurement": "Activity", "setting": "Mus musculus [30]", "result": "Active"}, {"measurement": "Activity", "setting": "Mus musculus [31]", "result": "inactive"}]}]}
